Laboratory results as given in paper PMC8892681 (ACS Omega, 2022).
“Also recorded” adds a separate entry of the source. Read-outs that look alike come from different tables or passages of the source.

Key:
C. difficile = test: MIC by broth microdilution against C. difficile; type: cell-based, Clostridioides difficile
VREfm [1] = test: MIC by broth microdilution against E. faecium; type: cell-based, Enterococcus faecium; conditions: for fold loss in activity against E. faecium: compared with analogue 1
[2] = system: C. difficile strain EDN0008; test: Time-kill assay against C. difficile; type: cell-based, Clostridioides difficile
[3] = system: E. faecium strain Aus0085; test: Time-kill assay against E. faecium; type: cell-based, Enterococcus faecium
human erythrocytes [4] = test: Haemolysis assay; type: cell-based; conditions: 1 h, 37 °C
Outline: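 Human whole blood collected in K2-EDTA and pelleted at 500 g for 5 min. RBCs washed twice in saline and once in PBS, then diluted 1:50 in PBS. Test compound made at 20× in DMSO and added 1:20 (final 0.125−128 mg/L). Incubated 1 h at 37 °C. Controls were DMSO vehicle and 1% (v/v) Triton X-100. After centrifugation at 500g, supernatant A450 was read. Three biological replicates.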

[5] = Pharmacokinetics and urinary/faecal recovery after oral administration in rats; type: in vivo, Sprague Dawley rats; conditions: 30 mg/kg; for AUC(0-inf) / Cmax / Tmax / half-life: male, Sprague Dawley, rat, plasma, po; for % dose in urine (0–48 h): unchanged compound, male Sprague Dawley rats, oral, mean ± SD n = 3
Caco-2 cell monolayers = test: Caco-2 cell permeability; type: in vitro ADME
VREfm [6] = conditions: range of clinically relevant E. faecium strains; cited from earlier work
human erythrocytes [7] = conditions: cited from earlier work
HepG2 = conditions: cited from earlier work
Caco-2 cell permeability = type: in vitro ADME; conditions: human, Caco-2, pH 7.4
[8] = exposure to 4 μg/mL, up to 48 h

**Q.** With CC(CN)c1ccc(Oc2ccc(-c3noc(-c4ccc(O)cc4)n3)cc2)cc1.Cl (racemic) [15f, (RS)-4-(3-(4-(4-(1-Aminopropan-2-yl)phenoxy)phenyl)-1,2,4-oxadiazol-5-yl)phenol Hydrochloride] as the molecule, how does the “fold loss in potency against C. difficile” value (C. difficile; compared with the ethyl linker 15e) read?
**A.** The value was 5 fold.

**Q.** Which “fold loss in potency against C. difficile” value (C. difficile; 4 position versus same substituent at 2 and 3 positions / analogue 1) does the source give for O=C(O)CCc1ccc(Oc2ccc(-c3noc(-c4ccc(O)cc4)n3)cc2)cc1 [9g, 3-(4-(4-(5-(4-Hydroxyphenyl)-1,2,4-oxadiazol-3-yl)phenoxy)phenyl)propanoic Acid] here?
**A.** Its value is 4 fold.

**Q.** For Cl.NCc1ccccc1Oc1ccc(-c2noc(-c3ccc(O)cc3)n2)cc1 [15a, 4-(3-(4-(2-(Aminomethyl)phenoxy)phenyl)-1,2,4-oxadiazol-5-yl)phenol Hydrochloride], which “fold loss in activity against E. faecium” value (VREfm [1]) is on record?
**A.** The value was 4 fold.

**Q.** Which “fold loss in activity against E. faecium” value (VREfm [1]) does the source give for Cl.NCCc1ccccc1Oc1ccc(-c2noc(-c3ccc(O)cc3)n2)cc1 [15b, 4-(3-(4-(2-(2-Aminoethyl)phenoxy)phenyl)-1,2,4-oxadiazol-5-yl)phenol Hydrochloride] here?
**A.** The value was 4 fold.

**Q.** Which “fold loss in activity against E. faecium” value (VREfm [1]) does the source give for Cl.NCc1ccc(Oc2ccc(-c3noc(-c4ccc(O)cc4)n3)cc2)cc1 [15d, 4-(3-(4-(4-(Aminomethyl)phenoxy)phenyl)-1,2,4-oxadiazol-5-yl)phenol Hydrochloride] here?
**A.** Its value is 2 fold.

**Q.** Which “fold loss in activity against E. faecium” value (VREfm [1]) does the source give for Cl.NCCc1ccc(Oc2ccc(-c3noc(-c4ccc(O)cc4)n3)cc2)cc1 [15e, 4-(3-(4-(4-(2-Aminoethyl)phenoxy)phenyl)-1,2,4-oxadiazol-5-yl)phenol Hydrochloride] here?
**A.** Its value is 2 fold.

**Q.** What about the “time to 100% kill of C. difficile” value [2] of the same molecule?
**A.** Its value is ≤ 3 h.

**Q.** And the “time to 100% kill of VREfm” value ([3]; 4 μg/mL)?
**A.** The value was ≤ 24 h.

**Q.** What about the “time to 100% kill of VREfm” value ([3]; 8 μg/mL (2× MIC of 15e)) of the same molecule?
**A.** The value was ≤ 1 h.

**Q.** What about the “regrowth of VREfm in time-kill assay” value [3, 8] of the same molecule?
**A.** The value was “remained undetectable”.

**Q.** What about the “regrowth of VREfm in time-kill assay” value ([3]; exposure to 8 μg/mL) of the same molecule?
**A.** The value was “no rebounding growth observed”.

**Q.** What about the “concentration leading to substantial levels of haemolysis” value (human erythrocytes [4]) of the same molecule?
**A.** Its value is ≥ 64 µg/mL.

**Q.** And the AUC(0-inf) [5]?
**A.** Its AUC(0-inf) is 0.9 ± 0.22 µM·h.

**Q.** What about the Cmax [5] of the same molecule?
**A.** Its Cmax is 160 ± 38 nM.

**Q.** And the Tmax [5]?
**A.** Its Tmax is 2.5 h.

**Q.** What about the half-life [5] of the same molecule?
**A.** The half-life was 2 ± 0.3 h.

**Q.** What about the “% dose in urine (0–48 h)” value [5] of the same molecule?
**A.** Its value is 0.08 ± 0.03%.

**Q.** Which “fold increase in activity against E. faecium” value (VREfm [1]; propylamine versus ethylamine linker (15e)) does the source give for Cl.NCCCc1ccc(Oc2ccc(-c3noc(-c4ccc(O)cc4)n3)cc2)cc1 [15h, 4-(3-(4-(4-(3-Aminopropyl)phenoxy)phenyl)-1,2,4-oxadiazol-5-yl)phenol Hydrochloride] here?
**A.** The value was 2 fold.

**Q.** Which “fold decrease in activity against E. faecium” value (VREfm [1]; compared with the primary amine 15e) does the source give for C[N+](C)(C)CCc1ccc(Oc2ccc(-c3noc(-c4ccc(O)cc4)n3)cc2)cc1.[I-] [26a, 2-(4-(4-(5-(4-Hydroxyphenyl)-1,2,4-oxadiazol-3-yl)phenoxy)phenyl)-N,N,N-trimethylethan-1-aminium Iodide] here?
**A.** The value was 2 fold.

**Q.** And the “permeability across Caco-2 cell monolayer (in words)” value (Caco-2 cell monolayers; not detected in acceptor chamber, fully recovered in donor chamber)?
**A.** Its value is “complete impermeability; also recorded: no detectable permeability”.

**Q.** And the AUC(0-inf) [5]?
**A.** The AUC(0-inf) was 0.28 ± 0.27 µM·h.

**Q.** What about the Cmax [5] of the same molecule?
**A.** The Cmax was 39 ± 46 nM.

**Q.** What about the Tmax [5] of the same molecule?
**A.** The Tmax was 2.8 ± 2 h.

**Q.** What about the half-life [5] of the same molecule?
**A.** Its half-life is 5.3 ± 2.1 h.

**Q.** And the “% dose in urine (0–48 h)” value [5]?
**A.** The value was 0.06 ± 0.03%.

**Q.** Which “C. difficile MIC” value (C. difficile; broth microdilution, 48 h anaerobic, biological triplicate) does the source give for CN[C@H](CC(C)C)C(=O)N[C@H]1C(=O)N[C@@H](CC(N)=O)C(=O)N[C@H]2C(=O)N[C@H]3C(=O)N[C@H](C(=O)N[C@H](C(=O)O)c4cc(O)cc(O)c4-c4cc3ccc4O)[C@H](O)c3ccc(c(Cl)c3)Oc3cc2cc(c3O[C@@H]2O[C@H](CO)[C@@H](O)[C@H](O)[C@H]2O[C@H]2C[C@](C)(N)[C@H](O)[C@H](C)O2)Oc2ccc(cc2Cl)[C@H]1O [Vancomycin, vancomycin, reference compound] here?
**A.** Its value is 2 µg/mL.

**Q.** What about the “killing activity in time-kill assay” value ([2]; C. difficile EDN0008, 1 at ≥2 × MIC (12–48 μg/mL), vancomycin 8 μg/mL) of the same molecule?
**A.** The value was “bacteriostatic activity”.

**Q.** Which results are given for Oc1ccc(-c2nc(-c3ccc(Oc4ccccc4)cc3)no2)cc1 [compound 1, 4-(3-(4-Phenoxyphenyl)-1,2,4-oxadiazol-5-yl)phenol]?
**A.** killing activity in time-kill assay [2]: rapid bactericidal activity; time to 100% kill of VREfm ([3]; 4 μg/mL): ≤ 24 h; time to 100% kill of VREfm ([3]; 8 μg/mL (2× MIC of 15e)): ≤ 1 h; regrowth of VREfm in time-kill assay [3, 8]: rebounding growth of VREfm was observed after 48 h; regrowth of VREfm in time-kill assay ([3]; exposure to 8 μg/mL): no rebounding growth observed; E. faecium MIC90 (VREfm [6]): 2 µg/mL; concentration leading to haemolysis in human erythrocytes (human erythrocytes [7]): > 64 µg/mL; HepG2 viability (HepG2; at concentrations higher than 2 μg/mL): reduced viability; toxicity against HepG2 (HepG2; at the E. faecium MIC90 (2 μg/mL)): not toxic

**Q.** For CC(C)NCC(O)COc1cccc2ccccc12 (centres unmarked) [propranolol], which Papp A→B at 120 min (Caco-2 cell permeability) is on record?
**A.** Its Papp A→B at 120 min is 42 ± 2.5 ×10⁻⁶ cm/s.

**Q.** What does the source list for COC(=O)c1ccccc1-c1c2ccc(=N)cc-2oc2cc(N)ccc12 [rhodamine 123]?
**A.** Papp A→B at 120 min (Caco-2 cell permeability): 1.6 ± 0.13 ×10⁻⁶ cm/s; Papp B→A at 120 min (Caco-2 cell permeability): 12 ± 2.7 ×10⁻⁶ cm/s; efflux ratio at 120 min (Caco-2 cell permeability): 7.3

**Q.** Which Papp (Caco-2 cell monolayers; low permeability marker, acceptor solution) does the source give for lucifer yellow here?
**A.** Its Papp is < 1 10^–6 cm/s.
